Measurements reported in ChEMBL document CHEMBL1127060 (1993).
Calls of active or inactive are those of the source. The rule behind the calls is not given here.

Experiments:
Cavia porcellus [1] = species on record: Cavia porcellus; test: Tested for relaxation of carbachol-contracted guinea pig taenia coli at 37 degree C; Significantly less potent than ATP; format: functional
Cavia porcellus [2] = species on record: Cavia porcellus; test: Tested for contraction of guinea pig isolated urinary bladder detrusor muscle at 37 degree C; Not active; format: functional; details: Muscle tissue
Cavia porcellus [3] = species on record: Cavia porcellus; test: Tested for contraction of guinea pig vas deferens at 37 degree C; Not active; format: functional
[4] = Agonism at turkey erythrocyte P2Y receptor.; format: functional, Meleagris gallopavo
Outline: (§1)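 Turkey erythrocytes labeled 18–24 h at 37 °C with 2-[3H]myo-inositol in inositol-free DMEM; ghosts made by hypotonic lysis (5 mM Na phosphate pH 7.4, 5 mM MgCl2, 1 mM EGTA). PLC assay: ~175 μg protein ghosts, 1 μM GTPγS, Hepes pH 7.0 medium with 424 μM CaCl2, 2 mM EGTA; 5 min, 30 °C; total [3H]inositol phosphates by anion exchange; K0.5 averaged from 3–8 curves.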

Oryctolagus cuniculus [5] = species on record: Oryctolagus cuniculus; test: Tested for relaxation of carbachol-contracted rabbit mesenteric artery at 37 degree C; Not active; format: functional
Oryctolagus cuniculus [6] = species on record: Oryctolagus cuniculus; test: Tested for relaxation of carbachol-contracted rabbit aorta at 37 degree C; Not active; format: functional
Oryctolagus cuniculus [7] = species on record: Oryctolagus cuniculus; test: Tested for contraction of rabbit saphenous artery produced by 1 uM alpha,beta-MeATP at 37 degree C; format: functional
Oryctolagus cuniculus [8] = species on record: Oryctolagus cuniculus; test: Tested for relaxation of carbachol-contracted rabbit mesenteric artery at 37 degree C; More potent than or equal to 2MeSATP; format: functional
Cavia porcellus [9] = species on record: Cavia porcellus; test: Tested for relaxation of carbachol-contracted guinea pig taenia coli at 37 degree C; Less potent than or equal to ATP; format: functional
Meleagris gallopavo [10] = test: Induction of inositol phosphate in turkey erythrocyte membranes at 100 uM; Inactive; format: functional, cell membranes; outline: as §1
Cavia porcellus [11] = species on record: Cavia porcellus; test: Tested for contraction of guinea pig vas deferens at 37 degree C; Significantly more potent than ATP; format: functional
Cavia porcellus [12] = species on record: Cavia porcellus; test: Tested for contraction of guinea pig isolated urinary bladder detrusor muscle at 37 degree C; Less potent than or equal to ATP; format: functional; details: Muscle tissue
Cavia porcellus [13] = species on record: Cavia porcellus; test: Tested for relaxation of carbachol-contracted guinea pig taenia coli at 37 degree C; Significantly more potent than ATP; format: functional
Oryctolagus cuniculus [14] = species on record: Oryctolagus cuniculus; test: Tested for relaxation of carbachol-contracted rabbit aorta at 37 degree C; Significantly more potent than 2MeSATP; format: functional
Oryctolagus cuniculus [15] = species on record: Oryctolagus cuniculus; test: Tested for relaxation of carbachol-contracted rabbit mesenteric artery at 37 degree C; Significantly more potent than 2MeSATP; format: functional
Cavia porcellus [16] = species on record: Cavia porcellus; test: Tested for contraction of guinea pig isolated urinary bladder detrusor muscle by 1 uM alpha,beta-MeATP at 37 degree C; Not active; format: functional; details: Muscle tissue
Oryctolagus cuniculus [17] = species on record: Oryctolagus cuniculus; test: Tested for relaxation of carbachol-contracted rabbit mesenteric artery at 37 degree C; Significantly less potent than 2MeSATP; format: functional
Cavia porcellus [18] = species on record: Cavia porcellus; test: Tested for relaxation of carbachol-contracted guinea pig taenia coli at 37 degree C; Potency equal to ATP; format: functional
Oryctolagus cuniculus [19] = species on record: Oryctolagus cuniculus; test: Tested for contraction of rabbit saphenous artery produced by 1 uM alpha,beta-MeATP at 37 degree C; Not active; format: functional
Meleagris gallopavo [20] = test: Stimulating production of inositol phosphate in turkey erythrocyte membranes at a concentration of 100 uM; Inactive; format: functional, cell membranes; outline: as §1
Meleagris gallopavo [21] = test: Tested for stimulation of production of inositol phosphate in turkey erythrocyte membrane; Not active; format: functional; outline: as §1
Oryctolagus cuniculus [22] = species on record: Oryctolagus cuniculus; test: Tested for relaxation of carbachol-contracted rabbit aorta at 37 degree C; Potency equal to 2MeSATP; format: functional
Oryctolagus cuniculus [23] = species on record: Oryctolagus cuniculus; test: Tested for relaxation of carbachol-contracted rabbit mesenteric artery at 37 degree C; Less potent or equal to 2MeSATP; format: functional
Oryctolagus cuniculus [24] = species on record: Oryctolagus cuniculus; test: Tested for contraction of rabbit saphenous artery produced by 1 uM alpha,beta-MeATP at 37 degree C; Potency equal to ATP; format: functional
Cavia porcellus [25] = species on record: Cavia porcellus; test: Tested for contraction of guinea pig isolated urinary bladder detrusor muscle at 37 degree C; Potency equal to ATP; format: functional; details: Muscle tissue
Oryctolagus cuniculus [26] = species on record: Oryctolagus cuniculus; test: Tested for relaxation of carbachol-contracted rabbit mesenteric artery at 37 degree C; Potency equal to 2MeSATP; format: functional
Cavia porcellus [27] = species on record: Cavia porcellus; test: Tested for contraction of guinea pig vas deferens at 37 degree C; Potency equal to ATP; format: functional
Cavia porcellus [28] = species on record: Cavia porcellus; test: Tested for relaxation of carbachol-contracted guinea pig taenia coli at 37 degree C; format: functional
Outline: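 Carbachol-precontracted guinea pig taenia coli segments in 37 °C organ baths with oxygenated Krebs solution. Tension changes were recorded in response to increasing nucleotide concentrations. At least two determinations. Responses were expressed as % relaxation of the carbachol-induced contraction and reported as pD2. ATP was tested on every preparation.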

With `C=CCCCCSc1nc(NC)c2ncn(C3O[C@H](COP(=O)(O)O)[C@@H](O)[C@H]3O)c2n1` (stereo not given in full) the Relative activity (Cavia porcellus [1]) was “Partially active”, the Relative activity (Cavia porcellus [2]) was “inactive” and the Relative activity (Cavia porcellus [3]) was “inactive”. The “K 0.5” value [4] was >100000 nM, the Relative activity (Oryctolagus cuniculus [5]) was “inactive” and the Relative activity (Oryctolagus cuniculus [6]) was “inactive”. It also gave a Relative activity (Oryctolagus cuniculus [7]) of 6.7%.
With `N#CCCCCCCSc1nc(N)c2ncn(C3O[C@H](COP(=O)(O)O)[C@@H](O)[C@H]3O)c2n1` (stereo not given in full) the Relative activity (Cavia porcellus [2]) was “inactive”, the Relative activity (Cavia porcellus [3]) was “inactive” and the “K 0.5” value [4] was 37000 nM. For the same compound, the Relative activity (Oryctolagus cuniculus [8]) was 6.2, the Relative activity (Cavia porcellus [9]) was 4.4 and the Relative activity (Oryctolagus cuniculus [7]) was 4.5%.
For `N#CSCCCCCCCSc1nc(N)c2ncn(C3O[C@H](COP(=O)(O)OP(=O)(O)OP(=O)(O)O)[C@@H](O)[C@H]3O)c2n1` (stereo not given in full), the “K 0.5” value [4] was 25.9 nM.
In the case of `Nc1nc(SCCc2ccc([N+](=O)[O-])cc2)nc2c1ncn2C1O[C@H](CO)[C@@H](O)[C@H]1O` (stereo not given in full), the Activity (Meleagris gallopavo [10]) is reported as “inactive”.
In the case of `Nc1nc(SCCc2ccc([N+](=O)[O-])cc2)nc2c1ncn2C1O[C@H](COP(=O)(O)OP(=O)(O)OP(=O)(O)O)[C@@H](O)[C@H]1O` (stereo not given in full), the Relative activity (Cavia porcellus [11]) is reported as “Active”, the Relative activity (Cavia porcellus [12]) is reported as “Partially active” and the Relative activity (Cavia porcellus [13]) is reported as 8. For the same compound, the “K 0.5” value [4] was 12 nM, the Relative activity (Oryctolagus cuniculus [14]) was 6.2 and the Relative activity (Oryctolagus cuniculus [7]) was 2.6%. The Relative activity (Oryctolagus cuniculus [15]) was 7.
For `Nc1ccc(CCSc2nc(N)c3ncn([C@@H]4O[C@H](COP(=O)(O)OP(=O)(O)OP(=O)(O)O)[C@@H](O)[C@H]4O)c3n2)cc1`, the “K 0.5” value [4] was 1.53 nM.
With `CNc1ncnc2c1ncn2[C@@H]1O[C@H](COP(=O)(O)OP(=O)(O)OP(=O)(O)O)[C@@H](O)[C@H]1O` the Relative activity (Cavia porcellus [16]) was “inactive”, the Relative activity (Cavia porcellus [3]) was “inactive” and the “K 0.5” value [4] was 19000 nM. The Relative activity (Oryctolagus cuniculus [17]) was “Partially active”, the Relative activity (Oryctolagus cuniculus [5]) was “inactive” and the Relative activity (Cavia porcellus [18]) was 5.8. The Relative activity (Oryctolagus cuniculus [19]) was “inactive”.
In the case of `CSc1nc(N)c2ncn([C@@H]3O[C@H](COP(=O)(O)OP(=O)(O)O)[C@@H](O)[C@H]3O)c2n1`, the “K 0.5” value [4] is reported as 6 nM, the Relative activity (Oryctolagus cuniculus [14]) is reported as “Active” and the Relative activity (Oryctolagus cuniculus [15]) is reported as “Active”.
With `C=CCCCCSc1nc(N)c2ncn(C3O[C@H](CO)[C@@H](O)[C@H]3O)c2n1` (stereo not given in full) the Activity (Meleagris gallopavo [20]) was “inactive”.
With `C=CCCCCSc1nc(N)c2ncn(C3O[C@H](COP(=O)(O)OP(=O)(O)O)[C@@H](O)[C@H]3O)c2n1` (stereo not given in full) the Relative activity (Cavia porcellus [13]) was 8.1 and the K 0.5 [4] was 4 nM.
With `Nc1ncnc2c1ncn2[C@@H]1O[C@H](COP(=O)(O)O)[C@@H](O)[C@H]1O` [ADENOSINE PHOSPHATE] the Relative activity (Cavia porcellus [1]) was “Partially active”, the “K 0.5” value (Meleagris gallopavo [21]) was “inactive” and the Relative activity (Cavia porcellus [2]) was “inactive”. For the same compound, the Relative activity (Cavia porcellus [3]) was “inactive”, the Relative activity (Oryctolagus cuniculus [22]) was 4.8 and the Relative activity (Oryctolagus cuniculus [23]) was 5. The Relative activity (Oryctolagus cuniculus [19]) was “inactive”.
For `Nc1ncnc2c1ncn2[C@@H]1O[C@H](COP(=O)(O)OP(=O)(O)OP(=O)(O)O)[C@@H](O)[C@H]1O` [ADENOSINE TRIPHOSPHATE], the Relative activity (Oryctolagus cuniculus [24]) was “Active”, the Relative activity (Cavia porcellus [25]) was “Active” and the Relative activity (Oryctolagus cuniculus [26]) was 6. For the same compound, the “K 0.5” value [4] was 2800 nM, the Relative activity (Oryctolagus cuniculus [22]) was 4.5 and the Relative activity (Cavia porcellus [27]) was 3.5. For the same compound, the Relative activity (Cavia porcellus [28]) was 6.2.
